Measurements published in ChEMBL document CHEMBL4513216, “Probing the Open Global Health Chemical Diversity Library for Multistage-Active Starting Points for Next-Generation Antimalarials” (ACS Infect Dis, 2020).

Assay: Toxicity liver stage against HepG2, at 10uM
Type: cell-based
Parameters: test concentration 10 uM, cell line HepG2-A16-CD81EGFP
Settings: human, HepG2-A16-CD81EGFP cells; read-out: INHIBITION
Outline: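 Uninfected HepG2-A16-CD81EGFP cells, 3 × 10^3 per well, 1536-well, plated on prespotted compound at 10 μM final, parasite-free screening media added to match infected plates; puromycin 10 μM positive, DMSO 0.5% negative; run in parallel with 48 h PbLuc assay at 37 °C, 5% CO2; viability by CellTiter-Glo luminescence, normalized to controls.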

Q: With `Cc1ccc(CNC2(Cc3cc(-c4ccccn4)on3)COC2)o1` as the compound, how does the cytotoxicity at 10 µM read?
A: Its cytotoxicity at 10 µM is 8.91%.

Q: With `C[C@@H](O)CNC(=O)c1nc(Cc2c(Cl)cccc2Cl)no1` as the compound, how does the cytotoxicity at 10 µM read?
A: Its cytotoxicity at 10 µM is 0.483%.

Q: For `CC(=O)N1CCCC1c1nc(C)no1` (stereo unspecified), which cytotoxicity at 10 µM is on record?
A: Its cytotoxicity at 10 µM is -14.8%.

Q: Which cytotoxicity at 10 µM does the source give for `COCC(=O)N1CCCC1c1nccnc1Nc1ncccn1` (stereo unspecified) here?
A: Its cytotoxicity at 10 µM is -2.69%.

Q: Which cytotoxicity at 10 µM does the source give for `CC(=O)NCCNC(=O)Nc1ccc(Br)cc1C(C)C` here?
A: The cytotoxicity at 10 µM was 6.54%.

Q: For `O=C(CN(Cc1cccs1)C1CCS(=O)(=O)C1)NC1CCCCC1` (stereo unspecified), which cytotoxicity at 10 µM is on record?
A: Its cytotoxicity at 10 µM is -7.53%.

Q: Which cytotoxicity at 10 µM does the source give for `Cn1cnnc1C1CCCN(c2nc3ccccc3o2)C1` (stereo unspecified) here?
A: The cytotoxicity at 10 µM was -17.4%.

Q: With `CC(C)c1ccc(S(=O)(=O)NC2CCN(CC(F)(F)F)C2)cc1` (stereo unspecified) as the compound, how does the cytotoxicity at 10 µM read?
A: The cytotoxicity at 10 µM was 9.19%.

Q: Which cytotoxicity at 10 µM does the source give for `CCN(Cc1ccoc1)C(=O)Nc1ccccc1CN(C)C(C)=O` here?
A: Its cytotoxicity at 10 µM is 4.55%.

Q: For `CCc1nc(CNc2ccc(C(=O)NCc3ccco3)cc2C)no1`, which cytotoxicity at 10 µM is on record?
A: Its cytotoxicity at 10 µM is 2.4%.

Q: Which cytotoxicity at 10 µM does the source give for `COC(=O)C(O)C1CCN(Cc2cccc(-n3cccn3)c2)CC1` (stereo unspecified) here?
A: The cytotoxicity at 10 µM was -16.5%.

Q: Which cytotoxicity at 10 µM does the source give for `Cc1cccc(N(CCC(N)=O)CC(=O)Nc2ccccc2)c1` here?
A: The cytotoxicity at 10 µM was -9.5%.

Q: With `Cc1ccccc1C(C)(C)CNC(=O)CN(C)c1cnccn1` as the compound, how does the cytotoxicity at 10 µM read?
A: The cytotoxicity at 10 µM was -2.21%.

Q: With `COCC1CN(C(=O)Nc2ccc(Cl)cc2Cl)CCO1` (stereo unspecified) as the compound, how does the cytotoxicity at 10 µM read?
A: Its cytotoxicity at 10 µM is 4.26%.

Q: With `CCc1nsc(NC2CCCn3nc(COC)nc32)n1` (stereo unspecified) as the compound, how does the cytotoxicity at 10 µM read?
A: Its cytotoxicity at 10 µM is 14.1%.

Q: For `Cn1ccnc1CNC(=O)N1CCCC(Cc2nccn2C)C1` (stereo unspecified), which cytotoxicity at 10 µM is on record?
A: The cytotoxicity at 10 µM was 2.63%.

Q: For `CCC(=O)N1CCN(C(=O)c2ccc(OC)o2)[C@H]2CS(=O)(=O)C[C@H]21`, which cytotoxicity at 10 µM is on record?
A: The cytotoxicity at 10 µM was 0.224%.

Q: For `COCc1noc(CCNC(=O)c2cc(C)c(C)[nH]c2=O)n1`, which cytotoxicity at 10 µM is on record?
A: Its cytotoxicity at 10 µM is -4.71%.

Q: For `Cc1cccc(C(C(=O)N2CC(Oc3ccccc3F)C2)N(C)C)c1` (stereo unspecified), which cytotoxicity at 10 µM is on record?
A: The cytotoxicity at 10 µM was -0.572%.

Q: For `CCN(CC)C(=O)[C@@H]1C[C@@H](NC(=O)c2ccoc2)CN1C`, which cytotoxicity at 10 µM is on record?
A: The cytotoxicity at 10 µM was 2.37%.

Q: Which cytotoxicity at 10 µM does the source give for `Cc1ccc(CCNc2nccc(-c3cc(C(=O)O)ccn3)n2)o1` here?
A: Its cytotoxicity at 10 µM is -2.86%.

Q: Which cytotoxicity at 10 µM does the source give for `COc1ncc(CN2CCC3(CCCN(CC4CCCCC4)C3)C2)cn1` (stereo unspecified) here?
A: The cytotoxicity at 10 µM was -6.8%.

Q: Which cytotoxicity at 10 µM does the source give for `CN(C)S(=O)(=O)N1CC[C@]2(O)CCN(c3ncccn3)C[C@@H]2C1` here?
A: Its cytotoxicity at 10 µM is 5.74%.

Q: For `CCn1cc(CN(C)C(=O)c2cccc(CCC(C)(C)O)c2)cn1`, which cytotoxicity at 10 µM is on record?
A: The cytotoxicity at 10 µM was -0.0444%.

Q: Which cytotoxicity at 10 µM does the source give for `O=C(CCc1c[nH]cn1)N1CC[C@@H](c2ccc3ccccc3c2)[C@H](O)C1` here?
A: The cytotoxicity at 10 µM was -4.04%.

Q: Which cytotoxicity at 10 µM does the source give for `CC(C(=O)N1CCCC1)N1CCC(c2nccn2CC2CCC2)CC1` (stereo unspecified) here?
A: Its cytotoxicity at 10 µM is -1.96%.

Q: For `Cn1nccc1CNC(=O)CCn1nc(C(F)(F)F)c(Cl)c1C1CC1`, which cytotoxicity at 10 µM is on record?
A: Its cytotoxicity at 10 µM is -3.33%.

Q: With `O=C(CN1CCCC1c1noc(C2CC2)n1)N1CCc2ccccc21` (stereo unspecified) as the compound, how does the cytotoxicity at 10 µM read?
A: The cytotoxicity at 10 µM was -5.86%.

Q: With `Cc1nn(C)c(N2CCOCC2)c1CNC1CCc2ccccc21` (stereo unspecified) as the compound, how does the cytotoxicity at 10 µM read?
A: Its cytotoxicity at 10 µM is -0.704%.

Q: For `CN(Cc1nc(-c2ccoc2)no1)C1CCCN(c2cccnn2)C1` (stereo unspecified), which cytotoxicity at 10 µM is on record?
A: Its cytotoxicity at 10 µM is -14.8%.

Q: With `CN(C)c1ccc(C(=O)N2CCN(CC(O)C(C)(C)C)CC2)nn1` (stereo unspecified) as the compound, how does the cytotoxicity at 10 µM read?
A: Its cytotoxicity at 10 µM is -19.2%.

Q: For `Cc1cc(CN2CCOC(CNc3cccnn3)C2)no1` (stereo unspecified), which cytotoxicity at 10 µM is on record?
A: The cytotoxicity at 10 µM was -18.4%.

Q: With `CN(Cc1ccc(N2CCOCC2)cc1)C(=O)Cn1cccnc1=O` as the compound, how does the cytotoxicity at 10 µM read?
A: Its cytotoxicity at 10 µM is -18.4%.

Q: With `COC(=O)CC(NC(=O)c1ccc(OC)cc1OC)c1cccs1` (stereo unspecified) as the compound, how does the cytotoxicity at 10 µM read?
A: The cytotoxicity at 10 µM was -0.554%.

Q: For `Cc1cnn(CCNCc2ccc(OCc3ccncc3)cc2)c1`, which cytotoxicity at 10 µM is on record?
A: The cytotoxicity at 10 µM was -2.99%.

Q: With `Cc1cnn(CC2CCCCN2C(=O)Cc2c(C)nn(C)c2C)c1` (stereo unspecified) as the compound, how does the cytotoxicity at 10 µM read?
A: The cytotoxicity at 10 µM was -13%.

Q: For `Cn1ccnc1CN1CCOC(Cn2cccn2)C1` (stereo unspecified), which cytotoxicity at 10 µM is on record?
A: The cytotoxicity at 10 µM was -6.07%.

Q: For `CC1CCCCN1CCNC(=O)c1ccn(-c2ccccc2)n1` (stereo unspecified), which cytotoxicity at 10 µM is on record?
A: Its cytotoxicity at 10 µM is -15.2%.

Q: For `Cc1cnc(C(=O)N2CCCC(n3nc(C)nc3C)C2)cn1` (stereo unspecified), which cytotoxicity at 10 µM is on record?
A: Its cytotoxicity at 10 µM is -12%.

Q: For `CNC(=O)c1ccc(CN(C(=O)c2scnc2C)C2CC2)cc1`, which cytotoxicity at 10 µM is on record?
A: The cytotoxicity at 10 µM was -3.09%.

Q: For `Cc1ccc(Cl)cc1N1CCC(CNC(=O)CC(F)(F)F)C1` (stereo unspecified), which cytotoxicity at 10 µM is on record?
A: The cytotoxicity at 10 µM was -9.7%.

Q: For `Cc1noc(CCCC(=O)NC(C)c2cn(-c3ccccc3)nn2)n1` (stereo unspecified), which cytotoxicity at 10 µM is on record?
A: Its cytotoxicity at 10 µM is -8.18%.

Q: Which cytotoxicity at 10 µM does the source give for `Fc1ccc(-c2cnc(CN3CCCC3Cn3cccn3)o2)cc1` (stereo unspecified) here?
A: The cytotoxicity at 10 µM was -7.52%.

Q: With `Cc1cc(C)n(C2CN(CC(O)c3ccc(F)cc3)C2)n1` (stereo unspecified) as the compound, how does the cytotoxicity at 10 µM read?
A: The cytotoxicity at 10 µM was -13%.

Q: For `Cc1cc(C(=O)NCCn2nc3ccccn3c2=O)[nH]n1`, which cytotoxicity at 10 µM is on record?
A: The cytotoxicity at 10 µM was -4.92%.

Q: Which cytotoxicity at 10 µM does the source give for `COCC1c2c(cnn2CC2CC2)CCN1Cc1nccs1` (stereo unspecified) here?
A: The cytotoxicity at 10 µM was -1.21%.
